Measured values from ChEMBL document CHEMBL2086296, “Synthesis of novel quinoline-2-one based chalcones of potential anti-tumor activity” (Eur J Med Chem, 2012).

How the values were obtained:
NCI-H522 = assay: Cytotoxicity against human NCI-H522 cells after 24 hrs by SRB assay; type: functional; conditions: NCI-H522, 24 h
Method in brief: (§1)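 NCI 60-line screen. Cells in RPMI 1640 with 5% FBS and 2 mM L-glutamine, seeded at 5,000–40,000 cells/well by doubling time, then incubated 24 h at 37 °C, 5% CO2 before dosing. Time-zero plates fixed with TCA at drug addition. DMSO stocks diluted in medium with gentamicin to five concentrations, […]. Protein read by SRB staining. GI50, TGI and LC50 derived relative to control and time-zero.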

A549 = assay: Cytotoxicity against human A549 cells after 24 hrs by SRB assay; type: functional; conditions: A549, 24 h; method in brief: as §1
HCT-116 = assay: Cytotoxicity against human HCT116 cells after 24 hrs by SRB assay; type: functional; conditions: HCT-116, 24 h; method in brief: as §1
SW-620 = assay: Cytotoxicity against human SW620 cells after 24 hrs by SRB assay; type: functional; conditions: SW-620, 24 h
Method in brief: (§2)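 NCI 60-cell screen. Cells are grown in RPMI 1640 with 5% FBS and 2 mM L-glutamine and seeded at 5,000–40,000 cells/well according to doubling time. They are preincubated 24 h at 37 °C in 5% CO2, and Tz plates are TCA-fixed at drug addition. Drug stock is in DMSO, diluted in medium with gentamicin, and tested at five concentrations (100, 10, 1.0, 0.1, […]). Protein is read by SRB staining. GI50, TGI and LC50 are derived relative to time-zero and control wells.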

SF-539 = assay: Cytotoxicity against human SF539 cells after 24 hrs by SRB assay; type: functional; conditions: SF-539, 24 h; method in brief: as §1
U-251 [1] = assay: (§3) Cytotoxicity against human U251 cells after 24 hrs by SRB assay; type: functional; conditions: U-251, 24 h; method in brief: as §2
SF-268 [2] = assay: (§4) Cytotoxicity against human SF268 cells after 24 hrs by SRB assay; type: functional; conditions: SF-268, 24 h; method in brief: as §1
LOX IMVI = assay: Cytotoxicity against human LOXIMVI cells after 24 hrs by SRB assay; type: functional; method in brief: as §1
SK-MEL-2 = assay: Cytotoxicity against human SK-MEL-2 cells after 24 hrs by SRB assay; type: functional; conditions: SK-MEL-2, 24 h; method in brief: as §1
M14 = assay: Cytotoxicity against human M14 cells after 24 hrs by SRB assay; type: functional; conditions: M14, 24 h; method in brief: as §1
OVCAR-3 = assay: Cytotoxicity against human OVCAR3 cells after 24 hrs by SRB assay; type: functional; conditions: OVCAR-3, 24 h; method in brief: as §1
OVCAR-4 [3] = assay: (§5) Cytotoxicity against human OVCAR4 cells after 24 hrs by SRB assay; type: functional; conditions: OVCAR-4, 24 h; method in brief: as §1
OVCAR-5 = assay: Cytotoxicity against human OVCAR5 cells after 24 hrs by SRB assay; type: functional; conditions: OVCAR-5, 24 h; method in brief: as §1
TK-10 = assay: Cytotoxicity against human TK10 cells after 24 hrs by SRB assay; type: functional; conditions: TK-10, 24 h; method in brief: as §2
786-0 [4] = assay: (§6) Cytotoxicity against human 786-0 cells after 24 hrs by SRB assay; type: functional; conditions: 786-0, 24 h; method in brief: as §1
MCF7 [5] = assay: (§7) Cytotoxicity against human MCF7 cells after 24 hrs by SRB assay; type: functional; conditions: MCF7, 24 h; method in brief: as §1
T47D = assay: Cytotoxicity against human T47D cells after 24 hrs by SRB assay; type: functional; method in brief: as §2
MDA-MB-468 = assay: Cytotoxicity against human MDA-MB-468 cells after 24 hrs by SRB assay; type: functional; conditions: MDA-MB-468, 24 h; method in brief: as §1
MOLT-4 = assay: Cytotoxicity against human MOLT4 cells after 24 hrs by SRB assay; type: cell-based; conditions: molt-4, 24 h
Method in brief: (§8)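 NCI 60-cell screen. Cells grown in RPMI 1640 with 5% FBS and 2 mM L-glutamine, seeded at 5,000–40,000 cells/well, preincubated 24 h at 37 °C in 5% CO2. Drug stock in DMSO, diluted in medium with gentamicin; five final concentrations, 100, 10, 1.0, 0.1 and […]. Time-zero plates were TCA-fixed. Protein read by SRB staining; GI50, TGI and LC50 taken relative to time-zero.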

NCI-H23 = assay: Cytotoxicity against human NCI-H23 cells after 24 hrs by SRB assay; type: cell-based; conditions: nci-h23, 24 h; method in brief: as §8
NCI-H460 = assay: Cytotoxicity against human NCI-H460 cells after 24 hrs by SRB assay; type: cell-based; conditions: nci-h460, 24 h; method in brief: as §8
COLO 205 = assay: Cytotoxicity against human COLO205 cells after 24 hrs by SRB assay; type: cell-based; conditions: colo 205, 24 h; method in brief: as §8
HT-29 = assay: Cytotoxicity against human HT-29 cells after 24 hrs by SRB assay; type: cell-based; conditions: ht-29, 24 h; method in brief: as §8
KM12 = assay: Cytotoxicity against human KM12 cells after 24 hrs by SRB assay; type: cell-based; conditions: km12, 24 h; method in brief: as §8
HCC 2998 = assay: Cytotoxicity against human HCC2998 cells after 24 hrs by SRB assay; type: cell-based; conditions: hcc 2998, 24 h; method in brief: as §8
SF-295 = assay: Cytotoxicity against human SF295 cells after 24 hrs by SRB assay; type: cell-based; conditions: sf-295, 24 h; method in brief: as §8
U-251 [6] = assay: as §3; type: cell-based; conditions: u-251, 24 h
Method in brief: (§9)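 NCI 60-cell-line screen: cells grown in RPMI 1640 with 5% FBS and 2 mM L-glutamine, seeded at 5,000–40,000 cells/well by doubling time, and preincubated 24 h at 37 °C in 5% CO2. Time-zero plates were TCA-fixed. DMSO stocks were diluted in medium with gentamicin to five concentrations (100, 10, 1.0, 0.1, […]). Protein was read by SRB, and GI50, TGI and LC50 were derived against time-zero.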

SF-268 [7] = assay: as §4; type: cell-based; conditions: sf-268, 24 h; method in brief: as §8
HL-60 = assay: Cytotoxicity against human HL60 cells after 24 hrs by SRB assay; type: functional; conditions: HL-60, 24 h; method in brief: as §1
UACC-257 = assay: Cytotoxicity against human UACC257 cells after 24 hrs by SRB assay; type: cell-based; conditions: uacc-257, 24 h; method in brief: as §9
OVCAR-4 [8] = assay: as §5; type: cell-based; conditions: ovcar-4, 24 h; method in brief: as §8
NCI/ADR-RES = assay: Cytotoxicity against human NCI/ADR-RES cells after 24 hrs by SRB assay; type: cell-based; method in brief: as §8
RXF 393 = assay: Cytotoxicity against human RXF393 cells after 24 hrs by SRB assay; type: cell-based; conditions: rxf 393, 24 h; method in brief: as §8
SN12C = assay: Cytotoxicity against human SN12C cells after 24 hrs by SRB assay; type: cell-based; method in brief: as §9
786-0 [9] = assay: as §6; type: cell-based; conditions: 786-0, 24 h; method in brief: as §8
MCF7 [10] = assay: as §7; type: cell-based; conditions: mcf7, 24 h; method in brief: as §8
BT-549 = assay: Cytotoxicity against human BT549 cells after 24 hrs by SRB assay; type: cell-based; conditions: bt-549, 24 h; method in brief: as §8

## COc1ccc(C(=O)/C=C/c2cc3ccccc3[nH]c2=O)cc1
NCI-H522
  GI50: 2120 nM
  TGI: 6.13 µM
A549
  GI50: 3.21 µM
  TGI: > 100 µM
HCT-116
  GI50: 2310 nM
  TGI: 5.7 µM
SW-620
  GI50: 3.41 µM
  TGI: 8.89 µM
SF-539
  GI50: 2760 nM
  TGI: 7.49 µM
U-251 [1]
  GI50: 2700 nM
  TGI: 10.9 µM
SF-268 [2]
  GI50: 2850 nM
  TGI: 9.77 µM
LOX IMVI
  GI50: 1850 nM
  TGI: 5.54 µM
SK-MEL-2
  GI50: 3.91 µM
  TGI: 40.1 µM
M14
  GI50: 4.06 µM
  TGI: 22.5 µM
OVCAR-3
  GI50: 2490 nM
  TGI: 6.72 µM
OVCAR-4 [3]
  GI50: 2940 nM
  TGI: > 100 µM
OVCAR-5
  GI50: 3.6 µM
  TGI: 18.4 µM
TK-10
  GI50: 3.54 µM
  TGI: 55.8 µM
786-0 [4]
  GI50: 3.52 µM
  TGI: > 100 µM
MCF7 [5]
  GI50: 2860 nM
  TGI: 88.7 µM
T47D
  GI50: 3.55 µM
  TGI: > 100 µM
MDA-MB-468
  GI50: 2380 nM
  TGI: 5.98 µM
MOLT-4
  LC50: > 100 µM
NCI-H23
  LC50: > 100 µM
NCI-H460
  LC50: 66.8 µM
COLO 205
  LC50: 77.6 µM
HT-29
  LC50: > 100 µM
KM12
  LC50: 26.9 µM
HCC 2998
  LC50: 29 µM
SF-295
  LC50: 80.8 µM
U-251 [6]
  LC50: > 100 µM
SF-268 [7]
  LC50: 40.7 µM
HL-60
  GI50: 3.36 µM
  TGI: > 100 µM
UACC-257
  LC50: 65.5 µM
OVCAR-4 [8]
  LC50: > 100 µM
NCI/ADR-RES
  LC50: > 100 µM
RXF 393
  LC50: 33.5 µM
SN12C
  LC50: > 100 µM
786-0 [9]
  LC50: > 100 µM
MCF7 [10]
  LC50: > 100 µM
BT-549
  LC50: 46.3 µM
